Results on two molecules are retold here after paper PMC9065027 (RSC Advances, 2019).

The structures appear in SMILES notation.

One experiment relates to LdNH. The experiment in a line: NMR Saturation Transfer Difference. As to conditions: 100 μM LdNH, 2 mM compound, 2 s saturation time. Type of experiment: binding, Leishmania donovani. An outline of the steps: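 STD spectra acquired in alternating scans, on-resonance at −1 ppm and off-resonance at 20 ppm. DPFGSE water suppression, 2 s saturation time, 1024 scans.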
A further experiment deals with HSV-1. As to conditions: cited from earlier work.
The subject of the next experiment is HSV-2. The following applies: cited from earlier work.
The test system of experiment [1] is amastigote parasite Leishmania amazonensis. As to conditions: cited from earlier work.

Turning to `C[C@@H]1O[C@@H](Oc2c(-c3ccc(O)cc3)oc3cc(O)cc(O)c3c2=O)[C@H](O[C@@H]2OC[C@@H](O)[C@H](O)[C@H]2O)[C@H](O)[C@H]1O` [compound 2, kaempferol 3-O-β-D-xylopyranosyl-(1→2)-α-L-rhamnopyranoside], in the experiment on LdNH, the “STD signals in presence of LdNH” value was “much more intense”. Moreover, the “anti-viral activity EC50” value was 7.4 µg/mL in the experiment on HSV-1 and 9.0 µg/mL in the experiment with HSV-2.
Broadly, the IC50 is the concentration at which inhibition is half-maximal. For the molecule `C[C@@H]1O[C@@H](Oc2c(-c3ccc(O)cc3)oc3cc(O)cc(O)c3c2=O)[C@H](O)[C@H](O)[C@H]1O` [compound 1, kaempferol 3-O-α-L-rhamnopyranoside], the “STD signals in presence of LdNH” value in the experiment on LdNH was “only weak resonances”. In addition, in experiment [1], the “leishmanicidal activity IC50” value is 70 µg/mL. Moreover, the IC50 in experiment [1] (read-out: leishmanicidal activity IC50, value in brackets) was 162 µM.
